Results: ChEMBL document CHEMBL1130392, “Total syntheses and anticholinesterase activities of (3aS)-N(8)-norphysostigmine, (3aS)-N(8)-norphenserine, their antipodal isomers, and other N(8)-substituted analogues” (J Med Chem, 1997)

Tests used:
Acetylcholinesterase = Acetylcholinesterase (Homo sapiens, UniProt P22303); experiment: Inhibition of human acetylcholinesterase from erythrocytes (RBC)
Cholinesterase = Cholinesterase (Homo sapiens, UniProt P06276); experiment: Inhibition of human Butyrylcholinesterase
Sequence of Cholinesterase (P06276 whole entry): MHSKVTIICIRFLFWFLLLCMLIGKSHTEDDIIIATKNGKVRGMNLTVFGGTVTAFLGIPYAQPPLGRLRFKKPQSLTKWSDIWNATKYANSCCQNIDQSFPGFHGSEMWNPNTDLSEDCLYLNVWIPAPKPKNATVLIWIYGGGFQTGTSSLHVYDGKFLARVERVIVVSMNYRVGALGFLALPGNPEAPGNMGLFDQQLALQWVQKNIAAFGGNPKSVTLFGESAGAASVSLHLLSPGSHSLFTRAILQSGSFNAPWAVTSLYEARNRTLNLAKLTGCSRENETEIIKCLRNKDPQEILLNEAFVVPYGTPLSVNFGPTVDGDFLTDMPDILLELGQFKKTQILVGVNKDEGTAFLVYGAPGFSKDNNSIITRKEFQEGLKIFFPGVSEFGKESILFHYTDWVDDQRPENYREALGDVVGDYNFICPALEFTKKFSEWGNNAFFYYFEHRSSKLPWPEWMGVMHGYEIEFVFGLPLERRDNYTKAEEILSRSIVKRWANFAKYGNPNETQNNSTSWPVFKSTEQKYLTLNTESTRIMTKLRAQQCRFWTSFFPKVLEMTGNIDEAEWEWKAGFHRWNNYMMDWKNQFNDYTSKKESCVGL
Summary of the method: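 Compounds in Tween 80/EtOH 3:1 were diluted in half-log steps to 0.3 nM–[…] final and preincubated with enzyme in pH 8.0 buffer for 30 min at RT. Run on four occasions. IC50 from logit activity versus log concentration.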

[1] = In vivo half life of the compound; assay type: ADME, organism-based

Sequence of Acetylcholinesterase (P22303 whole entry): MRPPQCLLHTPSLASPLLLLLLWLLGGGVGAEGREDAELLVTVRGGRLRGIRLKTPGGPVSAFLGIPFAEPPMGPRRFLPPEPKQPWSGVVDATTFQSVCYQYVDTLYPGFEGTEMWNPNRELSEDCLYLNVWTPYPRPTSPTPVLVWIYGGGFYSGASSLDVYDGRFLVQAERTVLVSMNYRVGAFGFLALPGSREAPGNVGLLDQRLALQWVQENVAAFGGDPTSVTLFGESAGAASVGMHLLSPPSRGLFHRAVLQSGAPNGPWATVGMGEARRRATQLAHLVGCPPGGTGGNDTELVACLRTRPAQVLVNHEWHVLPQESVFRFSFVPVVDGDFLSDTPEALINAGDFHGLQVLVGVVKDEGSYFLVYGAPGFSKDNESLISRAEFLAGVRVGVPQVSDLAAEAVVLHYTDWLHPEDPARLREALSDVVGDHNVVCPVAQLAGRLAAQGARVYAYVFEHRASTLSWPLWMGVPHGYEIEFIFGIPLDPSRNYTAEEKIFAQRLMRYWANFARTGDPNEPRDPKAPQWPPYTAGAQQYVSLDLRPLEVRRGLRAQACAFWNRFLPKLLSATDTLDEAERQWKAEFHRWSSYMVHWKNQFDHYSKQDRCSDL

Compound | IC50 (Acetylcholinesterase) [nM] | IC50 (Cholinesterase) [nM] | half-life [1] [min]
CNC(=O)Oc1ccc2c(c1)[C@]1(C)CCN(C)C1N2 (stereo not given in full) | 56.7 | 6.8 | –
CN1CC[C@@]2(C)c3cc(OC(=O)Nc4ccccc4)ccc3NC12 (stereo not given in full) | – | 516 | –
CN1CC[C@]2(C)c3cc(OC(=O)Nc4ccccc4)ccc3N(Cc3ccccc3)C12 (stereo not given in full) | 11200 | 7090 | –
CNC(=O)Oc1ccc2c(c1)[C@@]1(C)CCN(C)C1N2Cc1ccccc1 (stereo not given in full) | 2850 | 1590 | –
CN1CC[C@@]2(C)c3cc(OC(=O)Nc4ccccc4)ccc3N(Cc3ccccc3)C12 (stereo not given in full) | 245 | 85.3 | –
CN1CC[C@]2(C)c3cc(OC(=O)Nc4ccccc4)ccc3NC12 (stereo not given in full) | 5650 | 1750 | –
CN1CC[C@@]2(C)c3cc(OC(=O)Nc4ccccc4)ccc3N(C=O)C12 (stereo not given in full) | 780 | 1470 | –
CNC(=O)Oc1ccc2c(c1)[C@]1(C)CCN(C)[C@@H]1N2C [PHYSOSTIGMINE] | – | – | 60
CNC(=O)Oc1ccc2c(c1)[C@]1(C)CCN(C)C1N2C=O (stereo not given in full) | 387 | 46 | –
CNC(=O)Oc1ccc2c(c1)[C@]1(C)CCN(C)C1N2Cc1ccccc1 (stereo not given in full) | 161 | 21.8 | –
CN1CC[C@]2(C)c3cc(OC(=O)Nc4ccccc4)ccc3N(C)C12 (stereo not given in full) | 3500 | 23500 | –
CNC(=O)Oc1ccc2c(c1)[C@@]1(C)CCN(C)C1N2 (stereo not given in full) | 2190 | 1120 | –
CN1CC[C@@]2(C)c3cc(OC(=O)Nc4ccccc4)ccc3N(C)C12 (stereo not given in full) | 24 | 1300 | 480
